According to ChEMBL document CHEMBL4004799, “Octaminomycins A and B, Cyclic Octadepsipeptides Active against Plasmodium falciparum” (J Nat Prod, 2017):
Calls of active or inactive are those of the source. The rule behind the calls is not given here. Where a SMILES comes first, the peptide text is derived from it. Bridges are numbered along the chain shown (N, C = ends). [ ]: non-standard residue; d: D form. The star is where a group is joined. NMeY = CN[C@@H](Cc1ccc(O)cc1)C(=O)O; Propionyl = CCC(=O)*

Tests used:
Plasmodium falciparum [1] = assay: Antimalarial activity against chloroquine-resistant Plasmodium falciparum Dd2; format: functional
How it was run: (§1)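 P. falciparum strains maintained at 37 °C under 5.0% CO2 in human erythrocytes (3% hematocrit), RPMI1640 with 10% human plasma; assay run per an earlier published method; IC50 in μM.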

Aspergillus fumigatus = assay: Antimicrobial activity against Aspergillus fumigatus Af293 up to 30 uM after 48 hrs by broth microdilution assay; format: functional
Plasmodium falciparum [2] = assay: Antimalarial activity against chloroquine-sensitive Plasmodium falciparum 3D7; format: functional; how it was run: as §1
Plasmodium falciparum [3] = assay: Antimalarial activity against chloroquine-resistant Plasmodium falciparum K1; format: functional; how it was run: as §1
Candida albicans = assay: Antimicrobial activity against Candida albicans JCM1542 up to 30 uM after 24 hrs by broth microdilution assay; format: functional
NRK = assay: Cytotoxicity against rat NRK cells infected with temperature-sensitive mutant of Rous sarcoma virus after 48 hrs by WST-8 assay; format: cell-based
How it was run: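 Rat kidney cells infected with ts25 (T-class Rous sarcoma virus Prague mutant) grown at permissive 32 °C in MEM + 10% calf serum; […] cells/well seeded, compounds applied 48 h; WST-8 (1/10 volume) added for 1 h, growth read as absorbance at 450 nm.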

Escherichia coli = assay: Antimicrobial activity against Escherichia coli HO141 up to 30 uM after 24 hrs by broth microdilution assay; format: functional
[4] = Cytotoxicity against temperature-sensitive mouse FT210 cells after 48 hrs by WST-8 assay; format: cell-based; conditions: FT210, 48 h
How it was run: (§2)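 Cells were seeded in 96-well plates and exposed to compounds for 48 h. HL-60 cells were grown at 37 °C in RPMI-1640 with 10% FBS. tsFT210 cells, a mouse FM3A cdc2 temperature-sensitive mutant, were grown at 32 °C in RPMI-1640 with 5% calf serum. WST-8 was added at 1/10 volume for 1 h, and growth was read as absorbance at 450 nm.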

Pyricularia oryzae = assay: Antimicrobial activity against Pyricularia oryzae kita-1 up to 30 uM after 48 hrs by broth microdilution assay; format: functional
HL-60 = assay: Cytotoxicity against human HL60 cells after 48 hrs by WST-8 assay; format: cell-based; conditions: HL-60, 48 h; how it was run: as §2
Staphylococcus aureus = assay: Antimicrobial activity against Staphylococcus aureus 209 up to 30 uM after 24 hrs by broth microdilution assay; format: functional
HeLa = assay: Cytotoxicity against human HeLa cells after 48 hrs by WST-8 assay; format: cell-based

SMILES: CCC(=O)N[C@@H]1C(=O)N[C@@H](Cc2ccccc2)C(=O)N[C@H](CC(C)C)C(=O)N[C@@H](C(C)C)C(=O)N2CCC[C@H]2C(=O)N[C@@H](CC(C)C)C(=O)N(C)[C@@H](Cc2ccc(O)cc2)C(=O)N2CCC[C@H]2C(=O)O[C@@H]1C (Propionyl-TF[dL]VPL[NMeY]P; ester 1-C)
- IC50 (Plasmodium falciparum [1]): 1.6 µM
- Activity (Aspergillus fumigatus): inactive
- IC50 (Plasmodium falciparum [2]): 1.5 µM
- IC50 (Plasmodium falciparum [3]): 1.3 µM
- Activity (Candida albicans): inactive
- IC50 (NRK): > 30 µM
- Activity (Escherichia coli): inactive
- IC50 [4]: > 30 µM
- Activity (Pyricularia oryzae): inactive
- IC50 (HL-60): > 30 µM
- Activity (Staphylococcus aureus): inactive
- IC50 (HeLa): > 30 µM

SMILES: CC(=O)N[C@@H]1C(=O)N[C@@H](Cc2ccccc2)C(=O)N[C@H](CC(C)C)C(=O)N[C@@H](C(C)C)C(=O)N2CCC[C@H]2C(=O)N[C@@H](CC(C)C)C(=O)N(C)[C@@H](Cc2ccc(O)cc2)C(=O)N2CCC[C@H]2C(=O)O[C@@H]1C (Ac-TF[dL]VPL[NMeY]P; ester 1-C)
- IC50 (Plasmodium falciparum [1]): 1.1 µM
- Activity (Aspergillus fumigatus): inactive
- IC50 (Plasmodium falciparum [2]): 1.5 µM
- IC50 (Plasmodium falciparum [3]): 0.83 µM
- Activity (Candida albicans): inactive
- IC50 (NRK): > 30 µM
- Activity (Escherichia coli): inactive
- IC50 [4]: > 30 µM
- Activity (Pyricularia oryzae): inactive
- IC50 (HL-60): > 30 µM
- Activity (Staphylococcus aureus): inactive
- IC50 (HeLa): > 30 µM
